Measurements taken from ChEMBL document CHEMBL4038284, “Synthesis of novel quinoline-based 4,5-dihydro-1H-pyrazoles as potential anticancer, antifungal, antibacterial and antiprotozoal agents” (Eur J Med Chem, 2017).
≈ marks a conversion by molar mass, not a printed value.

Tests used:
[1] = test system: Cryptococcus neoformans; assay: Growth inhibition of Cryptococcus neoformans ATCC 32264 at 125 ug/ml incubated for 48 hrs under dark condition by broth microdilution method relative to control; assay type: functional; conditions: ATCC 32264, 48 h, read-out: GI
Outline: (§1)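 CLSI M27-A3 broth microdilution in RPMI-1640, DMSO ≤1%. Inoculum 1-5 × 10^3 CFU/mL. Incubated 48 h at 30 °C, dark. % inhibition = 100 − (OD405 test − sterility control)/(OD405 growth control − sterility control), with growth and sterility control wells. Triplicate.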

[2] = test system: Klebsiella pneumoniae; assay: Antibacterial activity against carbapenemase positive Klebsiella pneumoniae BAA 1705 after 24 hrs by resazurin dye based microdilution assay; assay type: functional; conditions: BAA 1705, 24 h
Outline: (§2)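 MIC taken as the lowest concentration giving visible inhibition and/or by resazurin (1 mg/mL). Gentamicin was the control. Run in duplicate, repeated at least three times.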

[3] = test system: Staphylococcus aureus; assay: Antibacterial activity against methicillin-sensitive Staphylococcus aureus ATCC 25923 after 24 hrs by resazurin dye based microdilution assay; assay type: functional; conditions: ATCC 25923, 24 h; outline: as §2
[4] = test system: Leishmania panamensis; assay: Antileshmanial activity against EpiR/GFP fused Leishmania panamensis MHOM/CO/87/UA140 intracellular amastigotes infected in human […] cells after 72 hrs by flow cytometric method; assay type: functional, cell-based; conditions: MHOM/CO/87/UA140, 72 h
Outline: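 PMA-treated U-937 cells (3 × 10^5 cells/mL) infected with stationary-phase GFP L. panamensis promastigotes (15:1), 3 h at 34 °C, then washed. After 24 h, compounds added at 50, 12.5, 3.125 and 0.78 µg/mL for 72 h at 37 °C. EC50 by Probit; triplicate, two experiments.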

[5] = test system: Candida albicans; assay: Growth inhibition of Candida albicans ATCC 10231 at 3.4 ug/ml incubated for 48 hrs under dark condition by broth microdilution method relative to control; assay type: functional; conditions: ATCC 10231, 48 h, read-out: GI
[6] = test system: U-937; assay: Cytotoxicity against human U937 cells after 72 hrs by MTT assay; assay type: cell-based; conditions: u-937, 72 h
Outline: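 Exponentially growing U-937 at 1 × 10^5 cells/mL in RPMI-1640 with 10% FBS were exposed to 200, 50, 12.5 and 3.125 µg/mL for 72 h at 37 °C, 5% CO2. MTT for 3 h, stopped with isopropanol/SDS, formazan read at 570 nm, blank-corrected. LC50 by Probit from % viability against untreated cells. Triplicate, at least two independent experiments.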

[7] = test system: Cryptococcus neoformans; assay: Growth inhibition of Cryptococcus neoformans ATCC 32264 at 31.25 ug/ml incubated for 48 hrs under dark condition by broth microdilution method relative to control; assay type: functional; conditions: ATCC 32264, 48 h, read-out: GI; outline: as §1
[8] = test system: Plasmodium falciparum; assay: Antiplasmodial activity against chloroquine-sensitive Plasmodium falciparum 3D7 assessed as reduction in parasitic LDH activity after 48 hrs by Malstat reagent based […] method; assay type: functional; conditions: 3D7, 48 h
Outline: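 Unsynchronized P. falciparum 3D7 at 0.5% parasitemia and 1% hematocrit in RPMI with 3% Albumax II. Exposed to 100, 25, 6.25 and 1.56 µg/mL for 48 h at 37 °C under 90% N2/5% CO2/5% O2. After three freeze-thaw cycles, LDH measured with Malstat and NBT/PES, 1 h in the dark, read at 650 nm. IC50 by Probit; triplicate, ≥2 experiments.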

[9] = test system: Candida albicans; assay: Growth inhibition of Candida albicans ATCC 10231 at 31.25 ug/ml incubated for 48 hrs under dark condition by broth microdilution method relative to control; assay type: functional; conditions: ATCC 10231, 48 h, read-out: GI; outline: as §1
[10] = test system: Cryptococcus neoformans; assay: Growth inhibition of Cryptococcus neoformans ATCC 32264 at 15.62 ug/ml incubated for 48 hrs under dark condition by broth microdilution method relative to control; assay type: functional; conditions: ATCC 32264, 48 h, read-out: GI; outline: as §1
[11] = test system: Candida albicans; assay: Antifungal activity against Candida albicans ATCC 10231 incubated for 48 hrs under dark condition by broth microdilution method; assay type: functional; conditions: ATCC 10231, 48 h
Outline: (§3)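 CLSI M27-A3 broth microdilution in RPMI-1640, DMSO ≤1%, compounds at 250-0.98 µg/mL final. Inoculum 1-5 × 10^3 CFU/mL. Incubated 48 h at 30 °C in a moist dark chamber, read at OD405. MIC80 and MIC50 taken from % inhibition dose-response curves (mean ± SEM, triplicate). Amphotericin B was the positive control.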

[12] = test system: Trypanosoma cruzi; assay: Antitrypanosomal activity against Trypanosoma cruzi Tulahuen intracellular amastigote harboring LacZ infected in human U937 cells after 72 hrs by CPRG/Nonidet reagent based spectrophotometric method; assay type: functional, cell-based; conditions: U-937, 72 h
Outline: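 U-937 cells at 2.5 × 10^5 cells/mL in RPMI-1640 with 10% serum and 0.1 µg/mL PMA were infected with β-galactosidase-transfected Tulahuen epimastigotes at 5 parasites per cell. Infected cells were exposed to 50, 12.5, 3.125 and 0.78 µg/mL for 72 h. CPRG (100 uM) and 0.1% Nonidet P-40 were added for 3 h, read at 570 nm. EC50 by Probit. Triplicate, at least two experiments; benznidazole as reference.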

[13] = test system: Cryptococcus neoformans; assay: Antifungal activity against Cryptococcus neoformans ATCC 32264 incubated for 48 hrs under dark condition by broth microdilution method; assay type: functional; conditions: ATCC 32264, 48 h; outline: as §3
[14] = test system: Cryptococcus neoformans; assay: Growth inhibition of Cryptococcus neoformans ATCC 32264 at 7.8 ug/ml incubated for 48 hrs under dark condition by broth microdilution method relative to control; assay type: functional; conditions: ATCC 32264, 48 h, read-out: GI; outline: as §1
[15] = test system: Escherichia coli; assay: Antibacterial activity against Escherichia coli ATCC 25922 after 24 hrs by resazurin dye based microdilution assay; assay type: functional; conditions: ATCC 25922, 24 h; outline: as §2
[16] = test system: Cryptococcus neoformans; assay: Growth inhibition of Cryptococcus neoformans ATCC 32264 at 3.4 ug/ml incubated for 48 hrs under dark condition by broth microdilution method relative to control; assay type: functional; conditions: ATCC 32264, 48 h, read-out: GI
[17] = test system: Staphylococcus aureus; assay: Antibacterial activity against vancomycin-intermediate Staphylococcus aureus after 24 hrs by resazurin dye based microdilution assay; assay type: functional; outline: as §2
[18] = test system: Candida albicans; assay: Growth inhibition of Candida albicans ATCC 10231 at 7.8 ug/ml incubated for 48 hrs under dark condition by broth microdilution method relative to control; assay type: functional; conditions: ATCC 10231, 48 h, read-out: GI; outline: as §1
[19] = test system: Pseudomonas aeruginosa; assay: Antibacterial activity against Pseudomonas aeruginosa ATCC 27853 after 24 hrs by resazurin dye based microdilution assay; assay type: functional; conditions: ATCC 27853, 24 h; outline: as §2
[20] = test system: Cryptococcus neoformans; assay: Growth inhibition of Cryptococcus neoformans ATCC 32264 at 250 ug/ml incubated for 48 hrs under dark condition by broth microdilution method relative to control; assay type: functional; conditions: ATCC 32264, 48 h, read-out: GI; outline: as §1
[21] = test system: Candida albicans; assay: Growth inhibition of Candida albicans ATCC 10231 at 250 ug/ml incubated for 48 hrs under dark condition by broth microdilution method relative to control; assay type: functional; conditions: ATCC 10231, 48 h, read-out: GI; outline: as §1
[22] = test system: Klebsiella pneumoniae; assay: Antibacterial activity against ESBL positive Klebsiella pneumoniae ATCC 700603 after 24 hrs by resazurin dye based microdilution assay; assay type: functional; conditions: Klebsiella pneumoniae, 700603, 24 h; outline: as §2
[23] = test system: Staphylococcus aureus; assay: Antibacterial activity against methicillin-resistant Staphylococcus aureus ATCC 43300 after 24 hrs by resazurin dye based microdilution assay; assay type: functional; conditions: ATCC 43300, 24 h
Outline: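 Broth microdilution in Mueller Hinton broth, inoculum 5 × 10^5 – 8 × 10^5. Compound stocks diluted in MHB with 5% DMSO and 0.1% Tween 80. Incubation 24 h at 35-37 °C. MIC is the lowest concentration with visible growth inhibition and/or by resazurin (1 mg/mL) read-out. Gentamicin as control. Run in duplicate, replicated at least three times.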

[24] = test system: Candida albicans; assay: Growth inhibition of Candida albicans ATCC 10231 at 15.62 ug/ml incubated for 48 hrs under dark condition by broth microdilution method relative to control; assay type: functional; conditions: ATCC 10231, 48 h, read-out: GI; outline: as §1
[25] = test system: Cryptococcus neoformans; assay: Growth inhibition of Cryptococcus neoformans ATCC 32264 at 62.5 ug/ml incubated for 48 hrs under dark condition by broth microdilution method relative to control; assay type: functional; conditions: ATCC 32264, 48 h, read-out: GI; outline: as §1
[26] = test system: Neisseria gonorrhoeae; assay: Antibacterial activity against beta lactamase positive Neisseria gonorrhoeae ATCC 31426 by oxidase test; assay type: functional
Outline: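 Agar dilution MIC on GC agar with 1% isovitalex containing increasing compound concentrations. Plates inoculated with about 1×10^4 CFU (5 µL). MIC is the lowest concentration that inhibited growth, with growth confirmed by oxidase test. Run in duplicate, repeated at least three times.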

[27] = test system: Candida albicans; assay: Growth inhibition of Candida albicans ATCC 10231 at 62.5 ug/ml incubated for 48 hrs under dark condition by broth microdilution method relative to control; assay type: functional; conditions: ATCC 10231, 48 h, read-out: GI; outline: as §1
[28] = test system: Candida albicans; assay: Growth inhibition of Candida albicans ATCC 10231 at 125 ug/ml incubated for 48 hrs under dark condition by broth microdilution method relative to control; assay type: functional; conditions: ATCC 10231, 48 h, read-out: GI; outline: as §1

Row | Compound | inhibition of growth at 125 µg/mL [1] | MIC [2] | MIC [3] | EC50 [4] | inhibition of growth at 3.4 µg/mL [5] | LC50 [6] | inhibition of growth at 31.25 µg/mL [7] | EC50 [8] | inhibition of growth at 31.25 µg/mL [9] | inhibition of growth at 15.62 µg/mL [10] | MIC50 [11] | MIC80 [11] | EC50 [12] | MIC50 [13] | MIC80 [13] | inhibition of growth at 7.8 µg/mL [14] | MIC [15] | inhibition of growth at 3.4 µg/mL [16] | MIC [17] | inhibition of growth at 7.8 µg/mL [18] | further results
1 | Cc1ccc(C(=O)/C=C/c2cccc(Nc3ccnc4cc(Cl)ccc34)c2)cc1 | 100% | > 1000 µg/mL | > 1000 µg/mL | 1.2 µg/mL (≈ 3.01 µM) | 27.2% | 2 µg/mL (≈ 5.01 µM) | 100% | 10.3 µg/mL (≈ 25.7 µM) | 39.6% | 93.7% | 125 µg/mL (≈ 313 µM) | ≥ 250 µg/mL | > 1 µg/mL | 7.8 µg/mL (≈ 19.6 µM) | 15.6 µg/mL (≈ 39.2 µM) | 71.8% | > 1000 µg/mL | 41.4% | > 1000 µg/mL | 30.6% | MIC [19]: > 1000 µg/mL; inhibition of growth at 250 µg/mL [20]: 100%; inhibition of growth at 250 µg/mL [21]: 63.6%; MIC [22]: > 1000 µg/mL; MIC [23]: > 1000 µg/mL; inhibition of growth at 15.62 µg/mL [24]: 36.6%; inhibition of growth at 62.5 µg/mL [25]: 100%; MIC [26]: > 1000 µg/mL; inhibition of growth at 62.5 µg/mL [27]: 45.4%; inhibition of growth at 125 µg/mL [28]: 53.1%
2 | O=C(/C=C/c1cccc(Nc2ccnc3cc(Cl)ccc23)c1)c1ccc(Cl)cc1 | 100% | > 1000 µg/mL | > 1000 µg/mL | 0.79 µg/mL (≈ 1.88 µM) | 15.3% | 0.7 µg/mL (≈ 1.67 µM) | 100% | 209 µg/mL (≈ 497 µM) | 41.8% | 89% | 62.5 µg/mL (≈ 149 µM) | ≥ 250 µg/mL | 0.72 µg/mL (≈ 1.72 µM) | 7.8 µg/mL (≈ 18.6 µM) | 7.8 µg/mL (≈ 18.6 µM) | 82% | > 1000 µg/mL | 49.8% | > 1000 µg/mL | 29% | MIC [19]: > 1000 µg/mL; inhibition of growth at 250 µg/mL [20]: 100%; inhibition of growth at 250 µg/mL [21]: 78.4%; MIC [22]: > 1000 µg/mL; MIC [23]: > 1000 µg/mL; inhibition of growth at 15.62 µg/mL [24]: 39.4%; inhibition of growth at 62.5 µg/mL [25]: 100%; MIC [26]: > 1000 µg/mL; inhibition of growth at 62.5 µg/mL [27]: 50.3%; inhibition of growth at 125 µg/mL [28]: 68.2%
